Assay results reported in ChEMBL document CHEMBL4219216, “2-Aminoquinazolin-4(3H)-one based plasmepsin inhibitors with improved hydrophilicity and selectivity” (Bioorg Med Chem, 2018).
Values after ≈ are worked out from the molar mass of the structure shown.

Tests used:
Plasmepsin 4 = Plasmepsin 4 (Plasmodium falciparum, UniProt Q17SB2); assay: Inhibition of Plasmodium falciparum plasmepsin 4 using DABCYL-Glu-Arg-Nle-Phe-Leu-Ser-Phe-Pro-EDANS as substrate preincubated for 30 mins followed by substrate addition measured every 1 min within 8 to 15 mins by FRET assay
Chain of Plasmepsin 4 (Q17SB2 whole entry): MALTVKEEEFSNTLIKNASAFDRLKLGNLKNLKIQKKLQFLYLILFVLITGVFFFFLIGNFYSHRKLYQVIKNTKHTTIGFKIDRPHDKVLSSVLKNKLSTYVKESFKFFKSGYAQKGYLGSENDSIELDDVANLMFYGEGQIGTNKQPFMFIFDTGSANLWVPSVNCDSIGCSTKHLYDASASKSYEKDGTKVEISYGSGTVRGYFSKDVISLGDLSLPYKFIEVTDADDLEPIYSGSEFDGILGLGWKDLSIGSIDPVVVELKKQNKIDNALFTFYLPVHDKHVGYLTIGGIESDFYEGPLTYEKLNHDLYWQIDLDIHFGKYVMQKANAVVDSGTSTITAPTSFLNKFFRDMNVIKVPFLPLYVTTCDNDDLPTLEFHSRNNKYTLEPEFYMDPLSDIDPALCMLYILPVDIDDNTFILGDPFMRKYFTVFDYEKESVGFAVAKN
Outline: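 Plm IV in 0.1 M NaOAc pH 4.5 with 10% glycerol; compounds tested at 0.01–100 μM, preincubated with enzyme 30 min at 37 °C. […] Fluorescence (Ex 336/Em 490 nm) read at 37 °C; rate taken from the linear interval. Triplicate; IC50 fitted from rates; pepstatin A control.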

[1] = Solubility of the compound in Tris-buffer at pH 7.4 after 16 hrs by HPLC method; assay type: physicochemical; conditions: for solubility at 16 h: Tris buffer, pH 7.4
Outline: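 A DMSO stock (≈10 mg/mL) was diluted 10 µL into 2 mL of 0.05 M TRIS pH 7.4 (0.5% DMSO final) and shaken 16 h at 25 °C. After filtering off the precipitate, the solution was quantified by reversed-phase HPLC (UV 210 or 254 nm) against a methanol-diluted ≈0.05 mg/mL standard. Working range ≈0.005-0.05 mg/mL.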

Cathepsin D = Cathepsin D (Homo sapiens, UniProt P07339); assay: Inhibition of human cathepsin D using DABCYL-Glu-Arg-Nle-Phe-Leu-Ser-Phe-Pro-EDANS as substrate preincubated for 30 mins followed by substrate addition measured every 1 min within 8 to 15 mins by FRET assay
Chain of Cathepsin D (P07339 65-162 limits assumed): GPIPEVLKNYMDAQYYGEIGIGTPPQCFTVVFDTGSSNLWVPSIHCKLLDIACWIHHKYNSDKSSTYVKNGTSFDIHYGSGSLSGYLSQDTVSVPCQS
Chain of Cathepsin D (P07339 169-412 limits assumed): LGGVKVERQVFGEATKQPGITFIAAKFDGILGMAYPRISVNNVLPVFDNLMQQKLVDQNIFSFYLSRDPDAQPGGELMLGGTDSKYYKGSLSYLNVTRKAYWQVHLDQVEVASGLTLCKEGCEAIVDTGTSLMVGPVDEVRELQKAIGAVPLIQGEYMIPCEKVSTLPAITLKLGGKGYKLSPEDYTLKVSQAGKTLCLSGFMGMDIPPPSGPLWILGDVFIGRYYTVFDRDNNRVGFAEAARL

Plasmepsin I = Plasmepsin I (Plasmodium falciparum, UniProt P39898); assay: Inhibition of Plasmodium falciparum plasmepsin-1 using DABCYL-Glu-Arg-Nle-Phe-Leu-Ser-Phe-Pro-EDANS as substrate preincubated for 30 mins followed by substrate addition measured every 1 min within 8 to 15 mins by FRET assay
Chain of Plasmepsin I (P39898 whole entry): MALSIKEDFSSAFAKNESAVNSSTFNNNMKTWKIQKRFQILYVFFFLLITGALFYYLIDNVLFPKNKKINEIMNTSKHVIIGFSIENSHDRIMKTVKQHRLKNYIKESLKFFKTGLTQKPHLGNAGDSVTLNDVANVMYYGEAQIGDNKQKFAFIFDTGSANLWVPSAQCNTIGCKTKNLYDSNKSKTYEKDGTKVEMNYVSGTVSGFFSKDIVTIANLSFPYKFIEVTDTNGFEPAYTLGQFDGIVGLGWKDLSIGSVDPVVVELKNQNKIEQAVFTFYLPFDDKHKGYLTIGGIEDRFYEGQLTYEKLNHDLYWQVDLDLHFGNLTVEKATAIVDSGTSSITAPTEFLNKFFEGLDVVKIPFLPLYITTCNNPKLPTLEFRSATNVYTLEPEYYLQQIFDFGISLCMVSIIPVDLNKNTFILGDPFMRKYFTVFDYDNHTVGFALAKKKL
Outline: (§1)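 Test compounds at 0.01-100 μM preincubated with enzyme in 0.1 M NaOAc pH 4.5, 10% glycerol, for 30 min at 37 °C. […] Fluorescence (Ex 336, Em 490 nm) read at 37 °C. Rate taken from the linear interval only. Triplicate experiments, IC50 from dose-response fit.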

Plasmepsin II = Plasmepsin II (Plasmodium falciparum, UniProt P46925); assay: Inhibition of Plasmodium falciparum plasmepsin-2 using DABCYL-Glu-Arg-Nle-Phe-Leu-Ser-Phe-Pro-EDANS as substrate preincubated for 30 mins followed by substrate addition measured every 1 min within 8 to 15 mins by FRET assay; outline: as §1
Chain of Plasmepsin II (P46925 whole entry): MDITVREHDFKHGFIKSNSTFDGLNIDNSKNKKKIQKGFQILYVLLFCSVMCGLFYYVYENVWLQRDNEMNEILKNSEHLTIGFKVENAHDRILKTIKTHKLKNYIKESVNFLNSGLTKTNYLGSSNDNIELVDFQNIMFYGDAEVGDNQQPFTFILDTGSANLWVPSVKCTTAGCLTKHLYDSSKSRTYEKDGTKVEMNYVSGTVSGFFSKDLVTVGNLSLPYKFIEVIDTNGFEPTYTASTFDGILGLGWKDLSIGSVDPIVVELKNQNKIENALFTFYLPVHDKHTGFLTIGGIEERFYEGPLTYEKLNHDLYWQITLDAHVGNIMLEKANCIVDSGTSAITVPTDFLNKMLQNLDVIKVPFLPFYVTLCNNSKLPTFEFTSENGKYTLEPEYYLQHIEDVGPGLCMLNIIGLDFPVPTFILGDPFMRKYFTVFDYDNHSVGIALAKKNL

[2] = target: Plasmepsin I (Plasmodium falciparum) (UniProt P39898); assay: Inhibition of Plasmodium falciparum plasmepsin-1 using DABCYL-Glu-Arg-Nle-Phe-Leu-Ser-Phe-Pro-EDANS as substrate preincubated for 30 mins followed by substrate addition measured every 1 min within 8 to 15 mins by FRET assay
Chain of Plasmepsin I (Plasmodium falciparum) (P39898 whole entry, looked up): as the sequence (P39898 whole entry) above

Compound | IC50 (Plasmepsin 4) | solubility at 16 h [1] | IC50 (Cathepsin D) | IC50 (Plasmepsin I) | IC50 (Plasmepsin II) | IC50 [2] | solubility ([1]; buffer, pH 7.4, 16 h)
CCCCCc1ccc(-c2ccc3c(=O)n(C[C@@H]4CC[C@H](c5ccccc5)O4)c(N)nc3c2)cc1 | 100 nM | < 0.01 µg/mL |  |  |  |  | 
Oc1ccc(/C=C/c2cc(O)cc(O)c2)cc1 [RESVERATROL] |  |  | 138000 nM |  |  |  | 
CCCCCc1ccc(-c2cc(CCC(=O)O)c3c(=O)n(CC4CCCO4)c(N)nc3c2)cc1 (racemic) | 42 nM | 0.1 µg/mL (≈ 0.216 µM) | 21000 nM | 50 nM | 27 nM |  | 
Nc1nc2cc(-c3ccccc3)cc(-c3ccc(C(=O)O)cc3)c2c(=O)n1C[C@@H]1CC[C@H](c2ccccc2)O1 | 500 nM |  | 20000 nM | 600 nM | 280 nM |  | 
CCCCCCCCc1cc(CCC(=O)O)c2c(=O)n(CC3CCCO3)c(N)nc2c1 (racemic) | 110 nM |  | 430 nM | 20 nM | 22 nM |  | 
Nc1nc2cc(-c3ccc(CCCc4ccccc4)cc3)ccc2c(=O)n1CC1CCCO1 (racemic) | 100 nM |  | > 100000 nM | 1300 nM | 700 nM |  | 
Nc1nc2cc(-c3ccccc3)cc(-c3ccc(C(=O)O)cc3)c2c(=O)n1CC1CCCO1 (racemic) | 1400 nM |  | 100000 nM | 3500 nM | 330 nM |  | 
Nc1nc2cc(-c3ccccc3)cc(-c3cccnc3)c2c(=O)n1CC1CCCO1 (racemic) | 1500 nM |  | 71000 nM | 3000 nM | 480 nM |  | 
CCCCCc1ccc(-c2ccc3c(=O)n(CC4CCCO4)c(N)nc3c2)cc1 (racemic) | 92 nM |  | 3200 nM | 700 nM | 75 nM |  | 
CC(C)CC(=O)N[C@H](C(=O)N[C@H](C(=O)N[C@@H](CC(C)C)[C@@H](O)CC(=O)N[C@@H](C)C(=O)N[C@@H](CC(C)C)[C@@H](O)CC(=O)O)C(C)C)C(C)C [PEPSTATIN] | 0.3 nM |  |  | 0.42 nM |  | 0.42 nM | 
Nc1nc2cc(-c3ccccc3)cc(-c3cccc(C(=O)O)c3)c2c(=O)n1CC1CCCO1 (racemic) | 1500 nM |  | 98000 nM | 1000 nM | 500 nM |  | 
Nc1nc2cc(-c3ccc(CCCc4ccccc4)cc3)cc(CCC(=O)O)c2c(=O)n1CC1CCCO1 (racemic) | 30 nM |  | 13000 nM | 740 nM | 80 nM |  | 0.01 µg/mL (≈ 0.0195 µM)
Nc1nc2cc(-c3ccc(CCCc4ccccc4)cc3)ccc2c(=O)n1C[C@@H]1CC[C@H](c2ccccc2)O1 | 130 nM | < 0.01 µg/mL |  |  |  |  | 
Nc1cccc(-c2cc(-c3ccccc3)cc3nc(N)n(CC4CCCO4)c(=O)c23)c1 (racemic) | 1000 nM |  | 93000 nM | 2000 nM | 820 nM |  | 
NC(=O)c1ccc(-c2cc(-c3ccccc3)cc3nc(N)n(CC4CCCO4)c(=O)c23)cc1 (racemic) | 2500 nM |  | > 100000 nM | 3400 nM | 600 nM |  | 
CCCCCc1ccc(-c2cc(-c3ccc(C(=O)O)cc3)c3c(=O)n(CC4CCCO4)c(N)nc3c2)cc1 (racemic) | 45 nM | 0.03 µg/mL (≈ 0.0586 µM) | 29000 nM | 2400 nM | 23 nM |  | 
Nc1nc2cc(-c3ccccc3)cc(-c3ccncc3)c2c(=O)n1CC1CCCO1 (racemic) | 2400 nM |  | > 100000 nM | 5000 nM | 1000 nM |  | 
